{"data": "Experimental data gathered from unrelated publications", "medium": "plasma", "note": "Protocols differ between the studies behind these lines."}
{"Compound": "CC[C@H](C)[C@@H]1NC(=O)[C@@H]2CCCN2C(=O)[C@H](CC(C)C)NC(=O)[C@H](CC(C)C)NC(=O)CNC(=O)[C@@H](NC(=O)[C@@H](NC(=O)[C@H](CC(=O)O)NC(=O)CNC(=O)[C@@H](NC(=O)[C@H](C)NC(=O)CNC(=O)[C@H](CCCCN)NC(=O)[C@H](CC(C)C)NC(=O)[C@H](CC(C)C)NC(=O)[C@H](CCCCN)NC(=O)CNC(=O)[C@@H](NC(=O)[C@@H](N)CC(C)C)C(C)C)C(C)C)C(C)C)CSSC[C@@H](C(=O)O)NC1=O", "test system": "female C57BL/6 mouse", "setting": "intravenous, 10 mg/kg, single dose", "measurement": "C0", "result": "3190 ng/mL"}
{"Compound": "C[C@@H](O)[C@@H]1NC(=O)CNC(=O)[C@H](Cc2c[nH]cn2)NC(=O)[C@H](Cc2c[nH]c3ccccc23)NC(=O)[C@H](CC(N)=O)NC(=O)CNC(=O)C[C@@H](C(=O)N[C@@H](Cc2c[nH]c3ccccc23)C(=O)N[C@@H](Cc2ccccc2)C(=O)N[C@@H](Cc2ccccc2)C(=O)N[C@@H](CC(N)=O)C(=O)N[C@@H](Cc2ccc(O)cc2)C(=O)N[C@@H](Cc2ccc(O)cc2)C(=O)N[C@@H](Cc2c[nH]c3ccccc23)C(=O)O)NC(=O)[C@@H]2CCCN2C(=O)[C@H](CO)NC1=O", "test system": "mouse", "setting": "intravenous, 3 mg/kg", "measurement": "clearance", "result": "1.34 mL/min/kg"}
{"Compound": "CC(C)[C@]12O[C@H]1[C@@H]1O[C@]13[C@]1(O[C@H]1C[C@H]1C4=C(CC[C@@]13C)C(=O)OC4)[C@@H]2O", "test system": "SCID mouse", "setting": "intravenous, 0.6 mg/kg", "measurement": "clearance", "result": "20.5 mL/min/kg"}
{"Compound": "N=C(N)NCCC[C@H](NC(=O)[C@H](Cc1ccccc1)NC(=O)[C@H](CCC(N)=O)NC(=O)OCc1ccccc1)C(=O)c1nccs1", "test system": "female C57BL/6 mouse", "setting": "intravenous, 5 mg/kg", "measurement": "clearance", "result": "70.2 mL/min/kg"}
{"Compound": "CC[C@H](C)[C@H](NC(=O)[C@H](Cc1ccccc1)NC(=O)[C@H](CCC(=O)O)NC(=O)[C@H](CCCCN)NC(=O)[C@H](C)NC(=O)[C@H](C)NC(=O)[C@H](CCC(N)=O)NC(=O)CNC(=O)[C@H](CCC(=O)O)NC(=O)[C@H](CC(C)C)NC(=O)[C@H](Cc1ccc(O)cc1)NC(=O)[C@H](CO)NC(=O)[C@H](CO)NC(=O)[C@@H](NC(=O)[C@H](CC(=O)O)NC(=O)[C@H](CO)NC(=O)[C@@H](NC(=O)[C@H](Cc1ccccc1)NC(=O)[C@@H](NC(=O)CNC(=O)[C@H](CCC(=O)O)NC(=O)[C@H](C)NC(=O)N(N)Cc1c[nH]cn1)[C@@H](C)O)[C@@H](C)O)C(C)C)C(=O)N[C@@H](C)C(=O)N[C@@H](Cc1c[nH]c2ccccc12)C(=O)N[C@@H](CC(C)C)C(=O)N[C@H](C(=O)N[C@@H](CCCNC(=N)N)C(=O)NCC(=O)N[C@@H](CCCNC(=N)N)C(=O)NCC(=O)O)C(C)C", "test system": "male CD-1 mouse", "setting": "intravenous, 1 mg/kg, single dose", "measurement": "C0", "result": "37700 ng/mL"}
{"Compound": "CC(=O)c1c(C)c2cnc(Nc3ccc(C4CCN(CCS(C)(=O)=O)CC4)cn3)nc2n(C2CCCC2)c1=O", "test system": "male beagle dog", "setting": "oral, 6 mg/kg, multiple doses", "measurement": "Cmax", "result": "98.5 ng/mL"}
{"Compound": "CC[C@H](C)CCCCC(=O)N[C@@H](CCN)C(=O)N[C@H](C(=O)N[C@@H](CCN)C(=O)N[C@H]1CCNC(=O)[C@H]([C@@H](C)O)NC(=O)[C@H](CCN)NC(=O)[C@H](CCN)NC(=O)[C@H](CC(C)C)NC(=O)[C@@H](CC(C)C)NC(=O)[C@H](CCN)NC1=O)[C@@H](C)O", "test system": "male Sprague-Dawley rat", "setting": "subcutaneous, 10 mg/kg", "measurement": "Tmax", "result": "2.67 h"}
{"Compound": "CC(C)=CCC[C@](C)(O[C@@H]1O[C@H](CO)[C@@H](O)[C@H](O)[C@H]1O)[C@H]1CC[C@]2(C)[C@@H]1[C@H](O)C[C@@H]1[C@@]3(C)CC[C@H](O)C(C)(C)[C@@H]3CC[C@]12C", "test system": "mouse", "setting": "intravenous, 2 mg/kg", "measurement": "clearance", "result": "0.46 L/h"}
